Source: PubChem
Rows were chosen to be rich in hits. Some 2.5% of all compounds tested hit in one or more screens of this group.
VIM-2 inh – blocks Pseudomonas aeruginosa VIM-2 metallo-beta-lactamase; purified VIM-2, nitrocefin hydrolysis, epi-absorbance fluorescence; inhibition, % at 5.6 µM; 290,000 tested, 0.89% active;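 active = inhibition above the mean of all tested compounds plus 3 SD, cutoff set per screening run, cut at about 7.5% in these data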;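 also: red hydrolysis product quenches plate fluorescence so inhibitors raise well fluorescence; 0% = enzyme with DMSO and 100% = DMSO without enzyme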
HTR2A ag – agonists of mouse serotonin 5-HT2A receptor (HTR2A); P35363; activation, % at 7.6 µM; CHO-K1 mHTR2A beta-arrestin complementation, luminescence; percent of 30 µM serotonin response; 360,000 tested, 0.66% active;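 active = activation above a run cutoff, the mean activation of all tested compounds plus 3 SD, cut at about 14% in these data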;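 also: 0% = plate median of compound wells and 100% = 30 µM serotonin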
Target sequence (P35363 whole entry, looked up): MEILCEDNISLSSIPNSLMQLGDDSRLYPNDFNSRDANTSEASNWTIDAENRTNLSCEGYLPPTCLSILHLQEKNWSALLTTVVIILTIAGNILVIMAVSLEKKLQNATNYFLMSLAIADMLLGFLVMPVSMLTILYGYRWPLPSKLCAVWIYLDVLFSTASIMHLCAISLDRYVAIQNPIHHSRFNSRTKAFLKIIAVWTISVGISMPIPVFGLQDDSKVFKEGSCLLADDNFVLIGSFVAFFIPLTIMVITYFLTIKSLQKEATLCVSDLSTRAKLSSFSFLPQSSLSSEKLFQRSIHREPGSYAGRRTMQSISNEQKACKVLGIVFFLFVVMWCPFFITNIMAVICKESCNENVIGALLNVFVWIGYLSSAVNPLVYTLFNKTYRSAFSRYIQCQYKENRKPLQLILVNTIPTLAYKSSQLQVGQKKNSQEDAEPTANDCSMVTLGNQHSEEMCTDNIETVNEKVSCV
dFosB activator – mouse delta FosB homodimer activation | P13346 | purified delta FosB, TAMRA-CDK5 oligo fluorescence polarization; percent of positive-control signal above neutral wells | activation, % at 25 µM | 340,000 tested, 0.99% active | AID 493131;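 active = mean activation above about 17%, with every replicate also reaching it, limit read from the data, passing the limit was not always enough; inconclusive = only one of the two conditions met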
IMP-1 inhibitor – inhibitors of Pseudomonas aeruginosa IMP-1 metallo-beta-lactamase. purified IMP-1, nitrocefin hydrolysis, epi-absorbance fluorescence. 290,000 tested, 0.45% active. inhibition, % at 5.6 µM;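 active = inhibition above the mean plus 3 SD of all compounds in the same screening run, cut at about 4.5% in these data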;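 also: 0% = IMP-1 with DMSO and 100% = DMSO wells lacking enzyme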
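System: purified IMP-1 / Input: IMP-1 dispensed at 0.2 nM / Medium: 50 mM HEPES pH 7.1, 50 µM ZnSO4, 0.05% Brij 35 / Timing: 15 min enzyme–compound preincubation, then 25 min nitrocefin reaction, 25 °C / Technique: plate fluorescence quenching by hydrolysis product, ex 480/em 530 nm / Repeats: singlicate testing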
OPRM1 ag – counter-screen for mouse HTR2A agonists: human mu opioid receptor agonists. shares compounds with HTR2A ag. U2OS OPRM1 beta-arrestin PathHunter, luminescence; DMSO 0%, DAMGO 9.3 µM 100%. activation, % at 9.3 µM. 2,300 tested, 5.3% active;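 active = mean activation above the mean of DMSO-only wells plus 3 SD, cut at about 0.5% in these data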
m5-HT2A ag conf – confirmation of mouse HTR2A serotonin receptor agonists | CHO-K1 PathHunter beta-arrestin recruitment, luminescence; DMSO 0%, 30 µM serotonin 100% | shares compounds with HTR2A ag | activation, % at 7.6 µM | 2,300 tested, 19% active;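 active = mean activation across triplicates above the hit threshold derived in the original primary screen, cut at about 15% in these data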
An asterisk follows results filed as active; ? = inconclusive; · = no result given.

SMILES | VIM-2 inh | HTR2A ag | dFosB activator | IMP-1 inhibitor | OPRM1 ag | m5-HT2A ag conf
CCOCCCN1C(=O)C(=O)N(CC(=O)N2c3ccccc3NC(=O)CC2C)C1=O (stereo not drawn) | · | 7.0 | 2.8 | · | · | ·
COc1cccc(-c2n[nH]nc2C2=CC(=O)C[C@H](c3ccc(F)cc3)C2)c1 | · | 21.9* | · | · | -0.4 | -0.4
CC(=O)Nc1ccc(S(=O)(=O)N2CCN(C(=O)Cc3ccccc3)CC2)cc1 | -3.9 | 17.0* | 0.8 | -3.2 | -0.4 | -1.6
Cc1noc(C)c1CN1C(=O)c2cccc([N+](=O)[O-])c2C1=O | 2.6 | 14.4* | 0.1 | -0.9 | -0.2 | -0.3
Cc1cc2nc(-c3ccc(Cl)cc3)c(CC(C)(C)C)n2c(C)c1Br | · | -0.8 | · | · | · | ·
CCOC(=O)CNC(=S)N(CCCN1CCCCCC1)Cc1cccs1 | -2.4 | 6.7 | -2.7 | -2.9 | · | ·
O=C(CSC1=NS(=O)(=O)c2ccccc2N1)NCc1ccc(F)cc1 | · | 1.0 | -3.2 | · | · | ·
Cc1cc(/N=C/C=C2/N(C)c3ccccc3C2(C)C)n(CCC#N)n1 | · | -1.1 | -9.6 | · | · | ·
COc1ccc(NC(=O)CSc2nc3ccc(Nc4nc(N5CCOCC5)nc(N5CCOCC5)n4)cc3s2)cc1 | -2.2 | 14.7* | 11.8 | 0.0 | 0.1 | 18.5*
COc1ccc(Cn2c(C)nc3ccc([N+](=O)[O-])cc3c2=O)cc1 | -2.1 | -0.2 | -0.2 | -3.0 | · | ·
O=C(COC(=O)c1ccc(F)c(S(=O)(=O)N2CCOCC2)c1)Nc1ccc(Cl)cn1 | · | 1.6 | · | · | · | ·
COc1ccc(CCNc2nc3ccccc3n3cnnc23)cc1OC | -1.6 | 3.6 | -10.3 | -2.7 | · | ·
Cc1ccc(Oc2ccc(NS(=O)(=O)c3cccc(C(=O)O)c3)cc2)cc1 | · | 15.4* | -1.4 | · | -0.4 | -1.9
CC1CCCC(C)N1C(=O)COC(=O)CSc1ccc(C(N)=O)cc1[N+](=O)[O-] (stereo not drawn) | · | 16.0* | -2.6 | · | -0.7 | -2.8
O=c1cc(-c2ccc(C(F)(F)F)cc2)oc2ccccc12 | · | 16.1* | 4.3 | · | -0.1 | -3.6
Cc1occc1C(=O)N1CCN(c2ccc(Cl)c(Cl)c2)CC1 | 0.3 | 35.9* | -3.8 | -3.3 | -0.3 | 12.6
O=C(NCCc1cnc[nH]1)c1ccc(-c2ccccc2)cc1 | -1.2 | -11.9 | -0.2 | -3.0 | · | ·
O=C(Nc1ccccn1)[C@@H]1CCC(=O)N1C(=O)OCc1ccccc1 | -4.4 | 17.8* | 4.5 | -2.4 | -0.4 | -2.9
CCOC(=O)c1cnc2c(cnn2C)c1NCCC#N | 0.8 | 3.3 | -9.1 | 0.4 | · | ·
O=C1C=C(c2ccc(F)cc2OCc2ccccc2)C[C@@H](c2ccc(F)cc2)C1 | · | 16.4* | -0.3 | · | -0.7 | -8.6
O=C(N=C1SC2CS(=O)(=O)CC2N1c1cccc(Cl)c1Cl)C1CCCO1 (stereo not drawn) | -0.9 | 5.9 | -17.6 | -0.6 | · | ·
CCNc1nc(NCC)nc(OCCOC(=O)c2ccccc2)n1 | 1.1 | -0.4 | -4.8 | -1.5 | · | ·
COc1cc(C(=O)Nc2cccc(-c3nncn3C)c2)cc(OC)c1OC | -2.6 | 15.2* | -4.3 | -0.9 | -0.6 | -3.6
COc1c(-c2ccccc2)oc2c(ccc3occc32)c1=O | · | 1.6 | -34.3 | · | · | ·
Cc1ccc(P(=O)(CO)c2ccc(C)cc2)cc1 | -2.6 | 15.5* | -5.2 | 0.0 | -0.6 | -4.9
SMILES | VIM-2 inh | HTR2A ag | dFosB activator | IMP-1 inhibitor | OPRM1 ag | m5-HT2A ag conf
O=C(O)c1ccc2c(c1)C1C=CCC1C(c1ccncc1)N2 (stereo not drawn) | 0.7 | -0.7 | -4.7 | 1.0 | · | ·
O=C(Nc1ccc2c(c1)OCO2)c1c[nH]c(=O)n(-c2ccc(F)cc2)c1=O | -1.2 | 14.9* | -8.3 | -0.9 | -0.4 | -4.6
CCSc1nc2sc3c(c2c(=O)[nH]1)CC(C)(CC)OC3 (stereo not drawn) | -0.2 | -3.2 | -10.3 | -0.5 | · | ·
CC(=O)c1cc(N2CCOCC2)ccc1[N+](=O)[O-] | -2.5 | 3.6 | -3.2 | -1.4 | · | ·
Cc1c(NC(=O)c2ccc(NS(=O)(=O)c3ccc(F)c(F)c3)cc2)c(=O)n(-c2ccccc2)n1C | · | -0.7 | 0.8 | · | · | ·
Cc1nc(SCc2nc3ccccc3[nH]2)c2oc3ccc(Br)cc3c2n1 | · | -7.4 | -0.3 | · | · | ·
O=C(NCc1ccncc1)c1ccc(NS(=O)(=O)c2ccccc2)cc1 | -3.7 | 1.1 | -4.8 | -1.7 | · | ·
Nc1nc(CN2CCN(c3ccccn3)CC2)nc(Nc2ccc(Cl)cc2)n1 | -3.0 | 15.4* | -9.5 | -3.5 | -0.3 | 72.7*
COc1ccc(Cc2nc3ccc(C(=O)N4CCN(C)C(C)C4)cc3o2)cc1OC (stereo not drawn) | -2.0 | 0.1 | -5.3 | -3.5 | · | ·
COc1ccccc1/C=C/c1nc(S(=O)(=O)c2ccccc2)c(NCCN(C)C)o1 | 1.2 | -8.6 | -1.1 | 1.0 | · | ·
CN(C)c1ccc(C(C(=O)NCc2ccccc2)N(Cc2cccnc2)C(=O)c2snc(C(N)=O)c2N)cc1 (stereo not drawn) | -1.1 | 18.6* | -16.9 | -3.8 | -0.6 | -1.4
COc1ccccc1CNC(=O)CC12CC3CC(CC(Br)(C3)C1)C2 | 1.2 | 0.0 | -4.1 | -2.0 | · | ·
CC(C)(C)Nc1ncnc2sc(-c3ccccc3)cc12 | -2.7 | 23.0* | -2.7 | -2.1 | 0.5* | 5.2
O=C1NC[C@H](CC2CCCCC2)N(CCc2cc(C(F)(F)F)cc(C(F)(F)F)c2)C1=O | · | 0.8 | · | · | · | ·
Cc1cc(-c2onc(C)c2C(=O)Oc2ccc(Cl)cc2)no1 | -2.9 | 18.9* | -15.3 | -0.2 | -0.5 | -4.3
CCOc1ccccc1NC(=O)CSc1nnc(CNC(=O)c2ccccc2F)o1 | -2.9 | 16.6* | -0.4 | -0.5 | -0.8 | -4.1
O=C(O)C1CC1C(=O)N1CCN(c2ccc(Cl)c(Cl)c2)CC1 (stereo not drawn) | -0.1 | 35.5* | 1.6 | -0.5 | -0.7 | 18.6*
Cc1ccc(-c2ccc(C(=O)Nc3ccccc3)o2)c2ccccc12 | -0.9 | 8.5 | -7.8 | 2.0 | · | ·
CN(c1ccc(C(=O)N2CCN(Cc3ccccc3)CC2)cc1)S(=O)(=O)c1ccc(Cl)cc1 | -2.0 | 15.2* | -15.8 | -2.0 | -0.3 | 64.4*
Cc1cc(C)c(C)c(Cn2c(CO)nc3ccccc32)c1C | -2.1 | 14.9* | -4.9 | -4.5 | -0.1 | -1.4
COCCCN(C(=O)C(C)Oc1ccc(Br)cc1)c1c(N)n(Cc2ccccc2)c(=O)[nH]c1=O (stereo not drawn) | · | 0.0 | -4.3 | · | · | ·
CC(C)(C)c1ccc(OCCC(=O)NNC(=O)c2ccncc2)cc1 | · | -3.0 | -4.0 | · | · | ·
COc1ccccc1NC(=O)NNC(=O)c1cc2ccccc2cc1O | -0.9 | -1.6 | 13.9 | -3.5 | · | ·
COc1cccc(CN2CCN(C(=O)c3ccco3)CC2)c1 | -2.6 | 37.3* | 0.9 | -2.5 | -0.5 | 108.8*
CN1C(=O)CC(Sc2ncccc2C(=O)O)C1=O (stereo not drawn) | -5.1 | 15.0* | -2.9 | -2.8 | -0.5 | 1.5
Cc1ccc(S(=O)(=O)c2nc(-c3ccc(F)cc3)oc2SCC(=O)NCC2CCCO2)cc1 (stereo not drawn) | -0.4 | 14.9* | 3.4 | -0.9 | -0.7 | -3.0
O=C(O)c1ccc(NC(=O)c2cccc(S(=O)(=O)Nc3ccc(C(=O)O)cc3)c2)cc1 | -3.4 | 16.1* | 2.9 | -1.7 | -0.6 | -1.5
